An excerpt weighted towards active compounds, which were near 3.1% of everything screened.
SENP8 block-1: SENP8 protease inhibition; inhibition, % at 10 µM; hit rate 1.2% among 330,000; purified SENP8, Z-RLRGG-aminoluciferin cleavage, luminescence; Q96LD8; in the data active means inhibition above about 50%
Target sequence (Q96LD8 whole entry, looked up): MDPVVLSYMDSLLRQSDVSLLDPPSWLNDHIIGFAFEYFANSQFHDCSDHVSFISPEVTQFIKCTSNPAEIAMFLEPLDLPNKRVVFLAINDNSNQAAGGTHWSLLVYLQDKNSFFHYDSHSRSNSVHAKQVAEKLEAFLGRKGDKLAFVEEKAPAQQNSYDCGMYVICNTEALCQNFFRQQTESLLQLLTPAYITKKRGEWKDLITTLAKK
SENP6 block: SENP6 protease inhibition. inhibition, % at 10 µM. Recombinant SENP6 catalytic domain, aminoluciferin luminescence. Q9GZR1. hit rate 1.8% among 330,000;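 active means inhibition above about 50% at the single tested dose, limit read from the data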;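 further: plate controls were DMSO wells with enzyme for no effect and DMSO wells lacking enzyme for full effect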
SENP8 block-2: blocks human SENP8 cleavage of Nedd8 substrate; hit rate 0.64% among 360,000; inhibition, % at 20 µM; AID 602440; recombinant SENP8, Nedd8 substrate fluorescence; Q96LD8; in the data active means inhibition mostly above about 40%, no sharp cut-off; inactive means mostly below about 27%
UBC13 polyUb: human UBC13 polyubiquitination inhibition | AID 485273 | P61088 | UBC13 polyubiquitin chain formation, TR-FRET | inhibition, % at 20 µM | hit rate 0.47% among 330,000; in the data active means inhibition above about 45%, passing the limit was not always enough
Target sequence (P61088 whole entry, looked up): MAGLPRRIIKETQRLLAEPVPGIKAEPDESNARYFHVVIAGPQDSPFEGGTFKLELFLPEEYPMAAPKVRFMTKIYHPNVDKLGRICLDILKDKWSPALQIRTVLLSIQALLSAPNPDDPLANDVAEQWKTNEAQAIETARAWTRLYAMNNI
SENP7 inh: blocks the human protease SENP7. Q9BQF6. recombinant SENP7, Z-RLRGG-aminoluciferin luminescence, 40 min. inhibition, % at 5 µM. hit rate 1.5% among 330,000;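 active means inhibition above about 50% at the single test dose, limit read from the data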;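 further: plate controls were DMSO with enzyme for no effect and no enzyme buffer wells for full effect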
Apaf-1 inh: inhibitors of human Apaf-1 apoptosome. O14727. inhibition, % at 20 µM. hit rate 0.71% among 330,000. AID 489030. reconstituted apoptosome caspase-3 activity, DEVD-Rh110 fluorescence; active means inhibition of at least 40% at 20 µM;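 further: plate controls were DMSO wells for no effect and DEVD-CHO caspase inhibitor wells for full effect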
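Material: cell-free apoptosome with Apaf-1, procaspase-3 and caspase-9; Buffer or medium: Hepes pH 7.5 with detergent and BSA; Reagent: cytochrome c trigger plus (Z-DEVD)2-Rh110 caspase-3 substrate; Times: compound with Apaf-1, dATP, procaspase-3 30 min, then 50 min reaction, room temperature; Technique: Rh110 fluorescence intensity.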
SENP8 confirm: confirmation of human SENP8 protease inhibitors | hit rate 40% among 6,200 | AID 488912 | Recombinant SENP8, Z-RLRGG-aminoluciferin luminescence, 60 min | inhibition, % at 12.5 µM | shares compounds with SENP7 inh;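 active means mean inhibition across replicates above about 50%, limit read from the data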
SENP6 conf: confirmation of human SENP6 protease inhibitors | AID 488915 | shares compounds with SENP7 inh | recombinant SENP6, Z-RLRGG-aminoluciferin luminescence | hit rate 58% among 6,200 | inhibition, % at 12.5 µM
SENP7 conf: confirmation of human SENP7 protease inhibitors; shares compounds with SENP7 inh; recombinant SENP7, Z-RLRGG-aminoluciferin luminescence, 40 min; inhibition, % at 12.5 µM; hit rate 69% among 6,200
Casp3 SENP sel: selectivity test for SENP inhibitors: human caspase-3 inhibition | hit rate 60% among 6,200 | purified caspase-3, Z-DEVD-aminoluciferin luminescence, 60 min | shares compounds with SENP7 inh | inhibition, % at 12.5 µM;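 active means mean inhibition above about 50%, limit read from the data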;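 further: plate controls were enzyme with DMSO for no effect and wells without caspase-3 for full effect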
SENP luc ctr: interferes with luciferase luminescence in SENP counter-screen | shares compounds with SENP7 inh | Pre-incubated SENP8/Z-RLRGG-aminoluciferin, luciferase luminescence interference | inhibition, % at 12.5 µM | hit rate 39% among 6,200;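 active means mean inhibition above about 50% when retested at one dose, limit read from the data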;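 further: plate controls were DMSO wells with completed reaction for no effect and substrate without enzyme for full effect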
* hit, by the source's call; nt = no result given.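 How the source made its calls, unless noted: active means mean inhibition above about 50% in the one-dose retest (limit read from the data); inactive means the rest.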

SMILES	SENP8 block-1	SENP6 block	SENP8 block-2	UBC13 polyUb	SENP7 inh	Apaf-1 inh	SENP8 confirm	SENP6 conf	SENP7 conf	Casp3 SENP sel	SENP luc ctr
CC(=O)C[C@@H]1SC[C@H](c2ccccc2)N1S(=O)(=O)c1ccc(C)cc1	nt	nt	19.1	nt	nt	nt	nt	nt	nt	nt	nt
Cc1cc2c(cc1C)-c1nnnn1C(N1CCC(Cc3ccccc3)CC1)C(=O)N2 (stereo not drawn)	nt	nt	18.6	nt	nt	nt	nt	nt	nt	nt	nt
Cc1cccnc1C(NC(=O)C1CCN(Cc2ccc3ccccc3n2)CC1)c1ccc(Cl)cc1 (stereo not drawn)	nt	nt	-5.0	nt	nt	nt	nt	nt	nt	nt	nt
COc1ccc(/C(N)=N/OC(=O)c2ccc(OC)c([N+](=O)[O-])c2)cc1OC	9.6	2.8	10.6	5.7	4.2	-6.9	nt	nt	nt	nt	nt
CCN(CC)S(=O)(=O)c1ccc(N2CCOCC2)c(NC(=O)c2nn(C(C)C)c(=O)c3ccccc23)c1	nt	nt	13.2	nt	nt	nt	nt	nt	nt	nt	nt
C/C(=N/N=C/c1ccc(N(C)C)cc1)c1ccccc1	97.7*	96.8*	-42.6	8.5	101.2*	-0.3	3.1	80.3*	101.2*	67.2*	26.4
CC(C)c1ccc(/C=C/C(=O)Nc2nncs2)cc1	72.7*	84.3*	-31.2	-4.7	89.6*	10.0	33.2	54.2*	81.6*	62.7*	16.7
Clc1ccccc1Nc1nc2ccccc2o1	95.2*	94.8*	4.4	4.3	99.7*	6.3	-4.3	99.8*	103.4*	98.0*	97.3*
Cc1cc(-c2csc(Nc3ccccn3)n2)ccc1F	58.9*	75.5*	12.2	3.9	67.3*	22.5	49.7	75.6*	91.9*	37.3	40.4
CCOC(=O)c1ccc(NC(=O)c2ccccc2[N+](=O)[O-])cc1	-6.9	-17.1	12.4	11.3	-2.4	-4.7	nt	nt	nt	nt	nt
C=CCN(CC=C)c1cnn(-c2nc3ccccc3[nH]2)c(=O)c1Cl	58.0*	86.6*	-226.4	10.2	76.5*	-14.1	71.0*	76.6*	94.3*	91.2*	24.8
CC(=O)Nc1cc(-c2ccccc2CN(C)C)cn2c(-c3ccc(F)c(Cl)c3)cnc12	nt	nt	-296.7	nt	nt	nt	nt	nt	nt	nt	nt
O=C(NCCSc1ccccc1)c1ccc(Br)cc1	27.1	67.6*	15.3	-4.3	47.0	5.8	52.5*	48.8	75.9*	44.6	14.7
Cc1cc(C)cc(COc2ccc3c(C)c(CC(=O)O)c(=O)oc3c2C)c1	-3.1	-8.6	-298.8	7.7	-4.1	7.3	nt	nt	nt	nt	nt
Cc1ccccc1NS(=O)(=O)c1cccc(C(=O)Nc2cccc(C(=O)O)c2)c1	33.6	65.5*	12.7	-4.3	11.5	6.1	51.8*	44.3	72.5*	12.2	26.4
COc1ccc(-c2csc(NC(=O)c3cccs3)c2C(=O)O)cc1OC	60.1*	30.6	-18.9	-3.2	44.8	-23.7	3.9	71.9*	89.8*	74.7*	75.8*
CCCCCN(C(=O)CCC(=O)OC(C)C(=O)Nc1ccccc1C)c1c(N)n(CCCC)c(=O)[nH]c1=O (stereo not drawn)	nt	nt	17.2	nt	nt	nt	nt	nt	nt	nt	nt
COc1cccc(/C=N/NC(=O)CNC(=O)C(c2ccccc2)c2ccccc2)c1O	42.9	51.6*	-266.8	9.3	3.9	15.1	38.3	43.9	62.6*	58.8*	-3.1
COc1cccc(N/N=C/c2cccc(Br)c2O)c1	26.1	-6.6	-26.3	5.3	-11.3	3.6	nt	nt	nt	nt	nt
O=C(O)c1ccc(N/N=C/c2ccc(OC(=O)c3cccc(Cl)c3)cc2)cc1	79.7*	5.7	2.8	-23.8	11.6	11.0	14.7	20.8	-2.7	20.1	5.8
COc1ccc2oc3cc(NCCN(C)C)ccc3c(=O)c2c1	nt	nt	-400.7	nt	nt	nt	nt	nt	nt	nt	nt

Screening results from PubChem BioAssay.
